# Reference: PMC6543826 (Bioorganic chemistry, 2018)
# Values joined by “and” are separate entries in the source; they are usually repeats but may differ in a detail not shown here. Equal entries are not always repeated.
# How the values were obtained:
# CCRF-CEM = experiment: cells; type: cell-based
# HL-60 (TB) = experiment: cells; type: cell-based
# K-562 = experiment: cells; type: cell-based
# RPMI-8226 = experiment: cells; type: cell-based
# HOP-92 = experiment: cells; type: cell-based
# NCI-H226 = experiment: cells; type: cell-based
# NCI-H460 = experiment: cells; type: cell-based
# HCC-2998 = experiment: cells; type: cell-based
# HCT-15 = experiment: cells; type: cell-based
# HT29 = experiment: cells; type: cell-based
# KM 12 = experiment: cells; type: cell-based
# SW-620 = experiment: cells; type: cell-based
# SF-268 = experiment: cells; type: cell-based
# SF-295 = experiment: cells; type: cell-based
# SNB-19 = experiment: cells; type: cell-based
# SNB-75 = experiment: cells; type: cell-based
# U251 = experiment: cells; type: cell-based
# LOX IMVI = experiment: cells; type: cell-based
# MALME-3M = experiment: cells; type: cell-based
# MDA-MB-435 = experiment: cells; type: cell-based
# SK-MEL-28 = experiment: cells; type: cell-based
# UACC-62 = experiment: cells; type: cell-based
# OVCAR-4 = experiment: cells; type: cell-based
# SK-OV-3 = experiment: cells; type: cell-based
# RXF 393 = experiment: cells; type: cell-based
# SN12C = experiment: cells; type: cell-based
# UO-31 = experiment: cells; type: cell-based
# PC-3 = experiment: cells; type: cell-based
# DU-145 = experiment: cells; type: cell-based
# MCF7 = experiment: cells; type: cell-based
# T-47D = experiment: cells; type: cell-based
# ERK1 = ERK1 (Homo sapiens, UniProt P27361); experiment: in vitro radioactive kinase assay, Ets-1 phosphorylation by ERK1; type: biochemical; conditions: ERK1 IC50, 100 μM ATP, 10 μM Ets-1
# ERK1, sequence (P27361 whole entry, species assumed): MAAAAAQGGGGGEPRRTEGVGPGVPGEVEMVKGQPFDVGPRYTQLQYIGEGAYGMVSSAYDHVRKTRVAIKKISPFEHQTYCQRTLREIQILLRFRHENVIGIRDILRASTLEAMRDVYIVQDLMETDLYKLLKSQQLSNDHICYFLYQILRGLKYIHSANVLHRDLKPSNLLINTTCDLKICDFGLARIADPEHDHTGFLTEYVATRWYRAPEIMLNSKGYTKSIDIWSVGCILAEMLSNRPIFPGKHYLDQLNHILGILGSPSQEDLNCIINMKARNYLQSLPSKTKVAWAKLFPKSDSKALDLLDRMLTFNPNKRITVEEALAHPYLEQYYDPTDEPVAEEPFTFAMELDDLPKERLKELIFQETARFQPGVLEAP
# Procedure, shortened: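 Radiometric assay at 28–30 °C in 25 mM HEPES pH 7.5, 50 mM KCl, 0.1 mM EDTA/EGTA, 2 mM DTT, 11 mM MgCl2, 10 μg mL−1 BSA and 5% DMSO (final). 2 nM activated ERK1 was used with 10 μM His-Ets-1 (1–138). Reactions were started with [γ-32P]ATP (10 or 100 μM). IC50 came from fitting rate versus inhibitor concentration to a hyperbolic decay equation.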
# JNK2 = JNK2 (Homo sapiens, UniProt P45984); experiment: in vitro kinase assay, GST-c-Jun; type: biochemical
# JNK2, sequence (P45984 whole entry): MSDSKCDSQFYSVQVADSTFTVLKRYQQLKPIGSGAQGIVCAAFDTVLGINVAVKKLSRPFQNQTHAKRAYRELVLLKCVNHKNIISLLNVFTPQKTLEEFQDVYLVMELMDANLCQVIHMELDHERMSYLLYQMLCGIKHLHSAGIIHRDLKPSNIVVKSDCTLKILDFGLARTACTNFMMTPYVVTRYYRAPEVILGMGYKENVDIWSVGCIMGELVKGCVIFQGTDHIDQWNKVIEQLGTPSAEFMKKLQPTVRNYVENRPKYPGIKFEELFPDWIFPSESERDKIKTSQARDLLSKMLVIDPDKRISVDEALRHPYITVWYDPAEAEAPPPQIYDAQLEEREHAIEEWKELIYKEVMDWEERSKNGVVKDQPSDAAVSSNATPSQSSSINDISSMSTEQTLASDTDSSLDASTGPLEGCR
# p38MAPKα = p38MAPKα (Homo sapiens, UniProt Q16539); experiment: in vitro kinase assay, GST-ATF2; type: biochemical
# p38MAPKα, sequence (Q16539 whole entry): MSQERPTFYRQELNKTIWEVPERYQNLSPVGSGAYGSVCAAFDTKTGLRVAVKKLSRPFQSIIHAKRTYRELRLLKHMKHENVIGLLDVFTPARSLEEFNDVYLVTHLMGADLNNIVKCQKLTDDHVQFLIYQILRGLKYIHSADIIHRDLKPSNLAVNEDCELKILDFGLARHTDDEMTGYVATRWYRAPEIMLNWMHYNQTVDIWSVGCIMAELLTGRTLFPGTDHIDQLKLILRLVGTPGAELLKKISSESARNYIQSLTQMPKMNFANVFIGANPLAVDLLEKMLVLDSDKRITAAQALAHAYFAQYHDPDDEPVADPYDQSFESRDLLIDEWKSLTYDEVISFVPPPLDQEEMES
# [1] = system: NCI-60 panel of tumor cell lines
smiles,measurement,setting,value
"O=C1c2ccccc2C(=O)c2c1oc1c2c(=O)[nH]c2ccc(Cl)cc21 [3b, 2-Chloronaphtho[2′,3′:4,5]furo[3,2-c]quinoline-6,7,12(5H)-trione]",Growth percent (G%),"CCRF-CEM; 10^−5 M, 48 h",29.04%
same,GI50,CCRF-CEM; Homo sapiens,410 nM
same,CC50,"CCRF-CEM; Homo sapiens, read-out: LC50",> 100000 nM
same,TGI,CCRF-CEM; five-dose,4860 nM
same,Growth percent (G%),"HL-60 (TB); HL-60(TB), 10^−5 M, 48 h",94.52%
same,TGI,"HL-60 (TB); HL-60 (TB), five-dose",5250 nM
same,GI50,"HL-60 (TB); Homo sapiens, HL-60",1700 nM
same,CC50,"HL-60 (TB); Homo sapiens, HL-60, read-out: LC50",34800 nM
same,GI50,"K-562; Homo sapiens, K562",370 nM
same,CC50,"K-562; Homo sapiens, K562, read-out: LC50",50100 nM
same,Growth percent (G%),"K-562; K-562, 10^−5 M, 48 h",12.90%
same,TGI,"K-562; K-562, five-dose",2000 nM
same,GI50,"RPMI-8226; Homo sapiens, RPMI-8226",390 nM
same,CC50,"RPMI-8226; Homo sapiens, RPMI-8226, read-out: LC50",> 100000 nM
same,Growth percent (G%),"RPMI-8226; RPMI-8226, 10^−5 M, 48 h",4.83%
same,TGI,"RPMI-8226; RPMI-8226, five-dose",2630 nM
same,Growth percent (G%),"HOP-92; HOP-92, 10^−5 M, 48 h",−37.24%
same,TGI,"HOP-92; HOP-92, five-dose",390 nM
same,GI50,"HOP-92; Homo sapiens, HOP-92",150 nM
same,CC50,"HOP-92; Homo sapiens, HOP-92, read-out: LC50",1000 nM
same,GI50,"NCI-H226; Homo sapiens, NCI-H226",140 nM
same,CC50,"NCI-H226; Homo sapiens, NCI-H226, read-out: LC50",870 nM
same,Growth percent (G%),"NCI-H226; NCI-H226, 10^−5 M, 48 h",−28.80%
same,TGI,"NCI-H226; NCI-H226, five-dose",350 nM
same,GI50,"NCI-H460; Homo sapiens, NCI-H460",220 nM
same,CC50,"NCI-H460; Homo sapiens, NCI-H460, read-out: LC50",1480 nM
same,Growth percent (G%),"NCI-H460; NCI-H460, 10^−5 M, 48 h",−69.73%
same,TGI,"NCI-H460; NCI-H460, five-dose",490 nM
same,Growth percent (G%),"HCC-2998; HCC-2998, 10^−5 M, 48 h",65.07%
same,TGI,"HCC-2998; HCC-2998, five-dose",2570 nM
same,CC50,"HCC-2998; Homo sapiens, HCC 2998, read-out: LC50",9120 nM
same,Growth percent (G%),"HCT-15; HCT-15, 10^−5 M, 48 h",−31.10%
same,TGI,"HCT-15; HCT-15, five-dose",510 nM
same,GI50,"HCT-15; Homo sapiens, HCT-15",210 nM
same,CC50,"HCT-15; Homo sapiens, HCT-15, read-out: LC50",2000 nM
same,Growth percent (G%),"HT29; HT29, 10^−5 M, 48 h",66.37%
same,TGI,"HT29; HT29, five-dose",12880 nM
same,GI50,"HT29; Homo sapiens, HT-29",3720 nM
same,CC50,"HT29; Homo sapiens, HT-29, read-out: LC50",39800 nM
same,GI50,"KM 12; Homo sapiens, KM12",450 nM
same,CC50,"KM 12; Homo sapiens, KM12, read-out: LC50",27500 nM
same,Growth percent (G%),"KM 12; KM 12, 10^−5 M, 48 h",0.12%
same,TGI,"KM 12; KM 12, five-dose",3020 nM
same,GI50,"SW-620; Homo sapiens, SW-620",330 nM
same,CC50,"SW-620; Homo sapiens, SW-620, read-out: LC50",7590 nM
same,Growth percent (G%),"SW-620; SW-620, 10^−5 M, 48 h",−53.04%
same,TGI,"SW-620; SW-620, five-dose",1000 nM
same,GI50,"SF-268; Homo sapiens, SF-268",460 nM
same,CC50,"SF-268; Homo sapiens, SF-268, read-out: LC50",49000 nM
same,Growth percent (G%),"SF-268; SF-268, 10^−5 M, 48 h",−31.69%
same,TGI,"SF-268; SF-268, five-dose",3980 nM
same,GI50,"SF-295; Homo sapiens, SF-295",630 nM
same,CC50,"SF-295; Homo sapiens, SF-295, read-out: LC50",6610 nM
same,Growth percent (G%),"SF-295; SF-295, 10^−5 M, 48 h",−1.34%
same,TGI,"SF-295; SF-295, five-dose",2290 nM
same,GI50,"SNB-19; Homo sapiens, SNB-19",310 nM
same,CC50,"SNB-19; Homo sapiens, SNB-19, read-out: LC50",6170 nM
same,Growth percent (G%),"SNB-19; SNB-19, 10^−5 M, 48 h",7.11%
same,TGI,"SNB-19; SNB-19, five-dose",1100 nM
same,GI50,"SNB-75; Homo sapiens, SNB-75",160 nM
same,CC50,"SNB-75; Homo sapiens, SNB-75, read-out: LC50",1290 nM
same,Growth percent (G%),"SNB-75; SNB-75, 10^−5 M, 48 h",−9.01%
same,TGI,"SNB-75; SNB-75, five-dose",420 nM
same,GI50,"U251; Homo sapiens, U-251",270 nM
same,CC50,"U251; Homo sapiens, U-251, read-out: LC50",2820 nM
same,Growth percent (G%),"U251; U251, 10^−5 M, 48 h",−77.55%
same,TGI,"U251; U251, five-dose",760 nM
same,Growth percent (G%),"LOX IMVI; 10^−5 M, 48 h",11.13%
same,GI50,LOX IMVI; Homo sapiens,320 nM
same,CC50,"LOX IMVI; Homo sapiens, read-out: LC50",3980 nM
same,TGI,LOX IMVI; five-dose,1320 nM
same,GI50,"MALME-3M; Homo sapiens, Malme-3M",230 nM
same,CC50,"MALME-3M; Homo sapiens, Malme-3M, read-out: LC50",850 nM
same,Growth percent (G%),"MALME-3M; MALME-3M, 10^−5 M, 48 h",−51.66%
same,GI50,"MDA-MB-435; Homo sapiens, MDA-MB-435",300 nM
same,CC50,"MDA-MB-435; Homo sapiens, MDA-MB-435, read-out: LC50",4070 nM
same,Growth percent (G%),"MDA-MB-435; MDA-MB-435, 10^−5 M, 48 h",10.25%
same,TGI,"MDA-MB-435; MDA-MB-435, five-dose",1200 nM
same,GI50,"SK-MEL-28; Homo sapiens, SK-MEL-28",340 nM
same,CC50,"SK-MEL-28; Homo sapiens, SK-MEL-28, read-out: LC50",4680 nM
same,Growth percent (G%),"SK-MEL-28; SK-MEL-28, 10^−5 M, 48 h",−11.84%
same,TGI,"SK-MEL-28; SK-MEL-28, five-dose",1230 nM
same,GI50,"UACC-62; Homo sapiens, UACC-62",280 nM
same,CC50,"UACC-62; Homo sapiens, UACC-62, read-out: LC50",3980 nM
same,Growth percent (G%),"UACC-62; UACC-62, 10^−5 M, 48 h",75.08%
same,TGI,"UACC-62; UACC-62, five-dose",1150 nM
same,GI50,"OVCAR-4; Homo sapiens, OVCAR-4",170 nM
same,CC50,"OVCAR-4; Homo sapiens, OVCAR-4, read-out: LC50",1510 nM
same,Growth percent (G%),"OVCAR-4; OVCAR-4, 10^−5 M, 48 h",−42.04%
same,TGI,"OVCAR-4; OVCAR-4, five-dose",450 nM
same,GI50,"SK-OV-3; Homo sapiens, SK-OV-3",350 nM
same,CC50,"SK-OV-3; Homo sapiens, SK-OV-3, read-out: LC50",5620 nM
same,Growth percent (G%),"SK-OV-3; SK-OV-3, 10^−5 M, 48 h",1.64%
same,TGI,"SK-OV-3; SK-OV-3, five-dose",1780 nM
same,GI50,"RXF 393; Homo sapiens, RXF 393",210 nM
same,CC50,"RXF 393; Homo sapiens, RXF 393, read-out: LC50",2510 nM
same,Growth percent (G%),"RXF 393; RXF 393, 10^−5 M, 48 h",−46.34%
same,TGI,"RXF 393; RXF 393, five-dose",580 nM
same,Growth percent (G%),"SN12C; 10^−5 M, 48 h",−26.26%
same,GI50,SN12C; Homo sapiens,200 nM
same,CC50,"SN12C; Homo sapiens, read-out: LC50",1350 nM
same,TGI,SN12C; five-dose,470 nM
same,GI50,"UO-31; Homo sapiens, UO-31",190 nM
same,CC50,"UO-31; Homo sapiens, UO-31, read-out: LC50",2510 nM
same,Growth percent (G%),"UO-31; UO-31, 10^−5 M, 48 h",−54.91%
same,TGI,"UO-31; UO-31, five-dose",600 nM
same,GI50,"PC-3; Homo sapiens, PC-3",180 nM
same,CC50,"PC-3; Homo sapiens, PC-3, read-out: LC50",1580 nM
same,Growth percent (G%),"PC-3; PC-3, 10^−5 M, 48 h",−33.26%
same,TGI,"PC-3; PC-3, five-dose",460 nM
same,Growth percent (G%),"DU-145; DU-145, 10^−5 M, 48 h",−45.39%
same,TGI,"DU-145; DU-145, five-dose",780 nM
same,GI50,"DU-145; Homo sapiens, DU-145",280 nM
same,CC50,"DU-145; Homo sapiens, DU-145, read-out: LC50",12300 nM
same,GI50,"MCF7; Homo sapiens, MCF7",230 nM
same,CC50,"MCF7; Homo sapiens, MCF7, read-out: LC50",18600 nM
same,Growth percent (G%),"MCF7; MCF7, 10^−5 M, 48 h",0.70%
same,TGI,"MCF7; MCF7, five-dose",1050 nM
same,GI50,"T-47D; Homo sapiens, T47D",260 nM
same,CC50,"T-47D; Homo sapiens, T47D, read-out: LC50",5130 nM
same,Growth percent (G%),"T-47D; T-47D, 10^−5 M, 48 h",−58.11%
same,TGI,"T-47D; T-47D, five-dose",980 nM
same,IC50,ERK1,500 ± 90 nM
same,IC50,JNK2,24000 ± 1240 nM
same,ability to inhibit JNK2 (in words),JNK2,little tendency to inhibit
same,ability to inhibit p38MAPKα (in words),p38MAPKα,little tendency to inhibit
same,IC50,"p38MAPKα; p38MAPKα IC50, 10 μM GST-ATF2",28000 nM and 27900 nM
same,Average G%,"[1]; average over tested NCI-60 cell lines, 10^−5 M (10 μM), 48 h",−4.7% and −4.5% and −4.69%
same,"TGI values, range over all cell lines",[1]; five-dose,350 to 27540 nM
same,"TGI, average",[1]; five-dose,1020 nM
